According to ChEMBL document CHEMBL3232747, “Potential anti-angiogenesis effects of p-terphenyl compounds from Polyozellus multiplex” (J Nat Prod, 2014):
Calls of active or inactive are those of the source. The rule behind the calls is not given here.

Key:
HUVEC [1] = assay: Antiinvasive activity in HUVEC by matrigel assay at 2.5 uM after 22 hrs by fluorescence microscopic technique; assay type: functional, cell-based; details: Homo sapiens
Method in brief: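 HUVECs starved 5 h in serum-free EBM-2 with 0.2% BSA, then 1 × 10^5 cells with compound (2.5 or 5 μM) loaded into inserts coated with 0.2 mg/mL Matrigel. Lower chamber: EBM-2, 0.2% BSA, 20 ng/mL VEGF, 1% FBS plus compound. After 22 h at 37 °C, invaded cells calcein-AM labeled, read at 494/517 nm; mean ± SD, n = 3.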

[2] = biological target: Vascular endothelial growth factor receptor 2 (Homo sapiens, UniProt P35968); assay: Inhibition of recombinant human VEGFR2
Method in brief: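 Recombinant VEGFR2 tyrosine kinase activity measured by ELISA using a universal tyrosine kinase assay kit; Ki8751 as positive control.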

HUVEC [3] = assay: Antiangiogenic activity in HUVEC assessed as inhibition of tubule network formation after 16 hrs by fluorescence microscopic technique; assay type: functional, cell-based; details: Homo sapiens
Method in brief: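 HUVECs (passages 2–8) plated at 1.6 × 10^4 cells on polymerized Matrigel with test compound at 2.5, 5, 7.5 or 10 μM; suramin 10 μM as positive control. Incubated 16 h, 37 °C, 5% CO2. Calcein-AM stained, imaged by fluorescence microscopy at 4×, total tubule length quantified.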

HUVEC [4] = assay: Growth inhibition of HUVEC by WST-8 assay; assay type: functional, cell-based; details: Homo sapiens
Method in brief: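 HUVECs (passages 2–8), 3 × 10^3 cells/well on collagen, adhered 12 h in EGM-2, then 12 h in EGM-2 lacking VEGF and bFGF. VEGF (1 nM) plus compound added for 72 h at 37 °C, 5% CO2. WST-8 added 2 h, absorbance at 450 nm; Ki8751 as positive control.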

Vascular endothelial growth factor receptor 2, sequence (P35968 whole entry): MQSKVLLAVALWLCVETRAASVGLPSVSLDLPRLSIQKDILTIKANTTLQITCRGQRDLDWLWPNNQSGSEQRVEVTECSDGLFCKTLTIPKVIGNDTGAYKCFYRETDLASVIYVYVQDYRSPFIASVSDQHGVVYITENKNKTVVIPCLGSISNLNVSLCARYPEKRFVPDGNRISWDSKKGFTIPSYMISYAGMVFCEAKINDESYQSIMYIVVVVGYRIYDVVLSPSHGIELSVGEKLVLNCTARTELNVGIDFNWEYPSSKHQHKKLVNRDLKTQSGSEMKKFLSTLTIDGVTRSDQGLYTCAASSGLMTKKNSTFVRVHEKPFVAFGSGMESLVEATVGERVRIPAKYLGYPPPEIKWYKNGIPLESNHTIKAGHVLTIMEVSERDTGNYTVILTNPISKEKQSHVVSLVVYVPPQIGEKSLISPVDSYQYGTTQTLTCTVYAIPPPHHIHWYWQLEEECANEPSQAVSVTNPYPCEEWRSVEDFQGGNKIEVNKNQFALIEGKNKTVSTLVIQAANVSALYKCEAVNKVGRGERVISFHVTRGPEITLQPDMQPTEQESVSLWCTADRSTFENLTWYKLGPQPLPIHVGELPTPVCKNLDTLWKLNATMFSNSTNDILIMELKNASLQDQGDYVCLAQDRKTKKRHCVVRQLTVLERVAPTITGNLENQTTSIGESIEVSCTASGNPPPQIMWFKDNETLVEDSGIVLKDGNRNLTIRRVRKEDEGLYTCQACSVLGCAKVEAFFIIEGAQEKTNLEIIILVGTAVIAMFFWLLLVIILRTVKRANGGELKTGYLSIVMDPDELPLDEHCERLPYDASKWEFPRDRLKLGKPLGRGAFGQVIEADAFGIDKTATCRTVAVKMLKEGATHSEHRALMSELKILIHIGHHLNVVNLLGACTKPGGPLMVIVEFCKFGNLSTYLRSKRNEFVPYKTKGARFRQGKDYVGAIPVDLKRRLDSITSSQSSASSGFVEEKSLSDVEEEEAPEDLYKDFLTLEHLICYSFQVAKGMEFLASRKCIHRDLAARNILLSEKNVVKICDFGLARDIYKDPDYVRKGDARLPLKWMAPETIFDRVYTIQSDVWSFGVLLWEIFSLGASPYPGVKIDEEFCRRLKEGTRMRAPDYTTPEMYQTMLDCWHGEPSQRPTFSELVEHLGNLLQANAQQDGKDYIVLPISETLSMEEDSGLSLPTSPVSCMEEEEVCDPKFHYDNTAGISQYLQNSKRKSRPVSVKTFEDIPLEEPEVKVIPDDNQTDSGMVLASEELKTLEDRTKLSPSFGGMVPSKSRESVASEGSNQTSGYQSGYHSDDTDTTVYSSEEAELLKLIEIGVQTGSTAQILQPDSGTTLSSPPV

Compound	IC50 [2]	inhibition (HUVEC [1])	inhibition (HUVEC [3])	IC50 (HUVEC [4])
O=C1C(=O)c2c(oc3cc(O)c(O)cc23)-c2oc3cc(O)c(O)cc3c21	32 µM	Active	Dose-dependent effect	7.6 µM
O=C1c2oc3cc(O)c(O)cc3c2C(=O)c2oc3cc(O)c(O)cc3c21	70 µM	Active	Dose-dependent effect	3.4 µM

Second part, led by results:

IC50 [2]	Compound	inhibition (HUVEC [1])	inhibition (HUVEC [3])	IC50 (HUVEC [4])
66 µM	CC(=O)Oc1c2oc3cc(O)c(O)cc3c2c(OC(C)=O)c2oc3cc(O)c(O)cc3c12 [POLYOZELLIN]		inactive	10.2 µM
52 µM	CC(=O)CC1(O)C(=O)c2c(oc3cc(O)c(O)cc23)-c2oc3cc(O)c(O)cc3c21 (racemic)		inactive	21.4 µM
2.4 µM	COc1cc2nccc(Oc3ccc(NC(=O)Nc4ccc(F)cc4F)c(F)c3)c2cc1OC			1.4 µM
